The results in this text go back to publication PMC5569645 (ACS Chemical Biology, 2017).

“Also recorded” adds a separate entry of the source.

For experiment [1], the target named is NOD2 in native membrane vesicles (Homo sapiens, UniProt Q9HC29). Type of experiment: binding. The following applies: for binding to NOD2 in the native-membrane environment (in words) / relative binding strength: BSI; for binding to NOD2 in the native-membrane environment (in words): native-membrane vesicles; for relative binding strength: NOD2 in native membrane vesicles; for BSI signal on titration after preincubation with excess ligand 2: competition binding, membrane vesicles preincubated with ligand 2 (10 μM). The method in brief:
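Vesicles: about 1 × 10^8 HEK293T-Nod2Myc/tet-op cells in ice-cold HBSS with EDTA-free protease inhibitors, probe-sonicated to clarity, passed through a 220 nm filter (2 h, 6000g, 4 °C). Filtrate stored at 4 °C up to 4 days. Checked by DLS, FM1-43FX lipid stain and Western blot. Fixed vesicle amount plus ligand titration, 40 min dark, RT. BSI chip at 25 °C. Referenced to NOD2-negative HEK293T vesicles; single-site Langmuir fit. Competition: 10 μM excess ligand preincubation, then titration.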

The target of experiment [2] is T1, purified WT NOD2 (Homo sapiens, UniProt Q9HC29). Description: SPR binding assay, surface-tethered ligands and purified WT NOD2. The method in brief: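 Amine-functionalized peptidoglycan derivatives coupled in separate lanes to carboxylic acid-terminated thioalkane self-assembled monolayers on gold. Purified Flag-tagged human WT NOD2 (insect-cell expressed, used within 3 days) flowed over at pH 6.5. Apparent dissociation constants taken from the adsorption isotherm, not a true KD.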
(In SPR one partner is held on a chip, and binding of the other changes the refractive index at the surface.)

Experiment [3] concerns the target T1, purified WT NOD2. Description: Backscattering interferometry. It is filed as binding. In outline: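 Purified Flag-tagged human WT NOD2 from baculovirus/insect cells, stored at 4 °C and used within 3 days, at a fixed 10 nM in PBS pH 6.5. Increasing ligand, incubated 40 min at RT in the dark, then read by BSI on a passivated microfluidic chip at 25 °C. Phase change plotted against concentration; purified NOD1 signal under identical conditions subtracted. Single-site fit; run in triplicate, Kd reported as a range.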

T1 sequence (Q9HC29 whole entry): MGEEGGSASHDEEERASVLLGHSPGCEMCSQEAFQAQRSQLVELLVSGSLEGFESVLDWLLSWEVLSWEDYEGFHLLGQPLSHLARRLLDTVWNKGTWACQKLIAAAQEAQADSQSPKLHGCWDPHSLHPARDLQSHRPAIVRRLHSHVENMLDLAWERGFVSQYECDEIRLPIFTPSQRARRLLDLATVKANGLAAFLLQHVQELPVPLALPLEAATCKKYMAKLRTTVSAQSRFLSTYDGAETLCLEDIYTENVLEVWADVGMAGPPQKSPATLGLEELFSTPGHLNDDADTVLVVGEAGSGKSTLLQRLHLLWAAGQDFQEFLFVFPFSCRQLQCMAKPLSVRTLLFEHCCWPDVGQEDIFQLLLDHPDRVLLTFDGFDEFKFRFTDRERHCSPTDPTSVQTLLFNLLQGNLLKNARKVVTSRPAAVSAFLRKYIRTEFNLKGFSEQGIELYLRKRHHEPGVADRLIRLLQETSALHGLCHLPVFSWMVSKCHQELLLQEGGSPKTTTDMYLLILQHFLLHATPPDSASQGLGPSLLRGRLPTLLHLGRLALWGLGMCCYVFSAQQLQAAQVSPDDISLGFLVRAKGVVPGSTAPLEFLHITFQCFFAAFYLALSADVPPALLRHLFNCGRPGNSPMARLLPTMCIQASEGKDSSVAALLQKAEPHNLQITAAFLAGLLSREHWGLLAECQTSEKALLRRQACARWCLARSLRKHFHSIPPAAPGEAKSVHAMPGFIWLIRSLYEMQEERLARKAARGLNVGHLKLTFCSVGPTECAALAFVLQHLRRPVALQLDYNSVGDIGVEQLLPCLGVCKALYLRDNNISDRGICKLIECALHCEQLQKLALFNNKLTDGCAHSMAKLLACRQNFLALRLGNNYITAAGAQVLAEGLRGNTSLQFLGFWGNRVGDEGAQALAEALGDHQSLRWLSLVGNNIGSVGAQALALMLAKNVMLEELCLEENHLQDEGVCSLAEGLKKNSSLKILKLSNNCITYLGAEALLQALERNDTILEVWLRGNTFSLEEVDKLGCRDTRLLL
Chain of NOD2 in native membrane vesicles (Q9HC29 whole entry): as above

As to `N[C@H](CCC(=O)N[C@H](CCC[C@H](N)C(=O)O)C(=O)O)C(=O)O` [iE-DAP, reference compound], the “binding to NOD2 in the native-membrane environment (in words)” value (“binding to NOD2” below) in experiment [1] is “did not bind”.
Broadly, the Kd is the concentration at which binding is half-saturated. Read a low Kd as higher affinity. For the compound `COC(=O)[C@H](C)NC(=O)[C@@H](C)O[C@H]1[C@H](O)[C@@H](CN)O[C@H](O)[C@@H]1NC(C)=O` [ligand 19], the Kd on purified WT NOD2 [2] is 16 to 30 nM; on purified WT NOD2 [3] it was 8 to 20 nM; in experiment [1], 3 to 30 nM. Further, in experiment [1], the relative binding strength result is reported as “strong”. The “binding to NOD2” value in experiment [1] is recorded as “bind with high affinity; also recorded: strongly bound”.
Turning to `CC(=O)N[C@H]1C(O)O[C@H](CO)[C@@H](O)[C@@H]1O[C@H](C)C(=O)O` (some centres unmarked) [N-acetyl-muramic acid, reference compound], in experiment [1], the “binding to NOD2” value is recorded as “did not bind; also recorded: does not bind or activate”.
`COC(=O)[C@@H](C)O[C@H]1[C@H](O)[C@@H](CN)O[C@H](O)[C@@H]1NC(C)=O` [ligand 20]: at purified WT NOD2 [2], the Kd was 12 to 24 nM. This compound displayed a Kd at purified WT NOD2 [3] of 2 to 10 nM. Besides, in experiment [1], the Kd fell in the range of 50 to 200 nM, the relative binding strength entry is reported as “weak”, the “binding to NOD2” value is on record as “bind with weak affinity; also recorded: weakly bound” and the “BSI signal on titration after preincubation with excess ligand 2” value is “no BSI signal”.
`CC(=O)N[C@@H]1[C@@H](O[C@H](C)C(=O)N[C@@H](C)C(=O)N[C@@H](CCC(=O)O)C(N)=O)[C@H](O)[C@@H](CN)O[C@@H]1O` [ligand 3, 6-amino-MDP-(LL)] gave a Kd at purified WT NOD2 [2] of 10 to 18 nM. Moreover, the Kd at purified WT NOD2 [3] fell in the range of 1 to 6 nM. In experiment [1], the Kd was 3 to 30 nM, the relative binding strength entry is “strong” and the “binding to NOD2” value was “bind with high affinity”.
For the compound `COC(=O)[C@@H](C)O[C@H]1[C@H](O)[C@@H](CO)OC(O)[C@@H]1NC(C)=O` (some centres unmarked) [ligand 23, N-acetyl muramyl methyl ester], the “binding to NOD2” value in experiment [1] is on record as “bound with similar high affinity”.
Turning to `CC(=O)N[C@@H]1[C@@H](O[C@H](C)C(=O)N[C@@H](C)C(=O)N[C@H](CCC(=O)O)C(N)=O)[C@H](O)[C@@H](CN)O[C@@H]1O` [ligand 2, 6-amino-MDP-(LD)], the Kd at purified WT NOD2 [2] was 4 to 10 nM. The same compound gave a Kd at purified WT NOD2 [3] of 2 to 10 nM. Also, in experiment [1], the Kd lay within 3 to 30 nM, the relative binding strength entry is on record as “strong”, the “binding to NOD2” value is on record as “bind with high affinity” and the “BSI signal on titration after preincubation with excess ligand 2” value is given as “no BSI signal”.
For `CC(=O)N[C@@H]1[C@@H](O[C@H](C)C(=O)N[C@@H](C)C(=O)O)[C@H](O)[C@@H](CN)O[C@@H]1O` [ligand 18], on purified WT NOD2 [2], the Kd lay in the range of 24 to 36 nM. The same compound yielded a Kd on purified WT NOD2 [3] of 15 to 30 nM. Moreover, in experiment [1], the relative binding strength entry is reported as “strong” and the “binding to NOD2” value is reported as “indications of binding but unusual curves”.
